Source: ChEMBL document CHEMBL1143123, “Novel analogs of D-e-MAPP and B13. Part 2: signature effects on bioactive sphingolipids” (2008)
The source made the active and inactive calls. The calls are words filed in the database; no cut-off is given here.

What was measured:
[1] = tested on: MCF7; assay: Increase in endogenous C18-ceramide level in human MCF7 cells at 10 uM after 2.5 hrs; assay type: functional
Method in brief: (§1)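 MCF7 cells grown in RPMI 1640 with 10% FCS at 37 °C, 5% CO2. Seeded at ~50% density (1×10^6 cells), treated 24 h later with compounds in ethanol (0.1% final); controls got ethanol only. Cells washed in cold PBS and lipids extracted. Cer species and Sph quantified by HPLC-MS/MS (MRM, positive ion) against internal standards and calibration curves. Values given as pmol/nmol phospholipid and compared with ethanol controls.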

[2] = tested on: MCF7; assay: Increase in endogenous C24-ceramide level in human MCF7 cells at 10 uM after 5 mins; assay type: functional, cell-based; method in brief: as §1
[3] = tested on: MCF7; assay: Increase in endogenous C16-ceramide level in human MCF7 cells at 10 uM after 5 mins; assay type: functional, cell-based; method in brief: as §1
[4] = tested on: MCF7; assay: Inhibition of acid ceramidase in human MCF7 cells assessed as enzyme degradation at 10 uM after 5 hrs; assay type: cell-based
[5] = tested on: MCF7; assay: Increase in endogenous C18-ceramide level in human MCF7 cells at 1 uM after 24 hrs; assay type: functional, cell-based; method in brief: as §1
[6] = tested on: MCF7; assay: Increase in endogenous C14-ceramide level in human MCF7 cells at 10 uM after 5 mins; assay type: functional, cell-based; method in brief: as §1
[7] = tested on: MCF7; assay: Increase in endogenous C16-ceramide level in human MCF7 cells at 10 uM after 2.5 hrs; assay type: functional; method in brief: as §1
[8] = tested on: MCF7; assay: Increase in endogenous C18-ceramide level in human MCF7 cells at 10 uM after 5 mins; assay type: functional, cell-based; method in brief: as §1
[9] = tested on: MCF7; assay: Increase in endogenous C16-ceramide level in human MCF7 cells at 1 uM after 24 hrs; assay type: functional, cell-based; method in brief: as §1
[10] = tested on: MCF7; assay: Inhibition of endogenous sphingosine level in human MCF7 cells at 10 uM after 2.5 hrs; assay type: functional, cell-based
Method in brief: (§2)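 MCF7 cells grown in RPMI 1640 with 10% FCS at 37 °C in 5% CO2. Seeded near 50% density and treated 24 h later with compound in ethanol (0.1% final); controls got ethanol alone. Cells washed in cold PBS and extracted. Cer species, Sph and S1P measured by HPLC-MS/MS (C8 column, positive-ion MRM) against internal standards and calibration curves. Results given as pmol/nmol phospholipid phosphate, relative to ethanol controls.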

[11] = tested on: MCF7; assay: Increase in endogenous C14-ceramide level in human MCF7 cells at 1 uM after 24 hrs; assay type: functional, cell-based; method in brief: as §1
[12] = tested on: MCF7; assay: Decrease in endogenous sphingosine level in human MCF7 cells at 10 uM within 5 mins; assay type: functional; parameters: scale not given: the % may be the effect or the level left; method in brief: as §1
[13] = tested on: MCF7; assay: Decrease in endogenous sphingosine level in human MCF7 cells at 1 uM after 24 hrs; assay type: functional; parameters: scale not given: the % may be the effect or the level left; method in brief: as §1
[14] = tested on: MCF7; assay: Increase in endogenous C14-ceramide level in human MCF7 cells at 10 uM after 2.5 hrs; assay type: functional; method in brief: as §1
[15] = tested on: MCF7; assay: Increase in endogenous C24:1-ceramide level in human MCF7 cells at 10 uM after 5 mins; assay type: functional, cell-based; method in brief: as §2
[16] = tested on: MCF7; assay: Increase in endogenous ceramide level in human MCF7 cells at 1 uM after 24 hrs; assay type: functional; method in brief: as §2
[17] = tested on: MCF7; assay: Increase in endogenous C24:1-ceramide level in human MCF7 cells upto 5 uM after 24 hrs; assay type: functional, cell-based; method in brief: as §2
[18] = tested on: MCF7; assay: Decrease in endogenous C16-ceramide level in human MCF7 cells upto 5 uM after 24 hrs; assay type: functional, cell-based; method in brief: as §1
[19] = tested on: MCF7; assay: Decrease in endogenous C24-ceramide level in human MCF7 cells at 10 uM after 24 hrs; assay type: functional; parameters: scale not given: the % may be the effect or the level left; method in brief: as §1
[20] = tested on: MCF7; assay: Decrease in endogenous C24-ceramide level in human MCF7 cells upto 5 uM after 24 hrs; assay type: functional, cell-based; method in brief: as §1
[21] = tested on: MCF7; assay: Increase in endogenous ceramide level in human MCF7 cells at >25 uM after 24 hrs; assay type: functional, cell-based; method in brief: as §2
[22] = tested on: MCF7; assay: Decrease in endogenous C24:1-ceramide level in human MCF7 cells at 10 uM; parameters: scale not given: the % may be the effect or the level left
[23] = tested on: MCF7; assay: Decrease in endogenous sphingosine level in human MCF7 cells upto 5 uM after 24 hrs; assay type: functional, cell-based; method in brief: as §1
[24] = tested on: MCF7; assay: Decrease in endogenous sphingosine level in human MCF7 cells upto 50 uM after 24 hrs; assay type: functional, cell-based; method in brief: as §1
[25] = tested on: MCF7; assay: Decrease in endogenous C16-ceramide level in human MCF7 cells at 10 uM after 24 hrs; assay type: functional; parameters: scale not given: the % may be the effect or the level left; method in brief: as §1
[26] = tested on: MCF7; assay: Decrease in endogenous sphingosine level in human MCF7 cells at >2.5 uM after 24 hrs; assay type: functional, cell-based; method in brief: as §1
[27] = tested on: MCF7; assay: Increase in endogenous sphingosine level in human MCF7 cells at 10 uM after 5 hrs; assay type: functional; method in brief: as §2
[28] = tested on: MCF7; assay: Increase in endogenous C14-ceramide level in human MCF7 cells at 10 uM within 30 mins; assay type: functional; method in brief: as §1
[29] = tested on: MCF7; assay: Increase in endogenous ceramide level in human MCF7 cells at 10 uM after 24 hrs; assay type: functional; method in brief: as §2
[30] = tested on: MCF7; assay: Increase in endogenous C14-ceramide level in human MCF7 cells after 24 hrs; assay type: functional; method in brief: as §1
[31] = tested on: MCF7; assay: Increase in endogenous C16-ceramide level in human MCF7 cells after 24 hrs; assay type: functional; method in brief: as §1
[32] = tested on: MCF7; assay: Increase in endogenous sphingosine level in human MCF7 cells >5 uM after 24 hrs; assay type: functional, cell-based; method in brief: as §2
[33] = tested on: MCF7; assay: Induction of endogenous C14-ceramide formation in human MCF7 cells after 10 hrs; assay type: functional; method in brief: as §2
[34] = tested on: MCF7; assay: Increase in endogenous sphingosine level in human MCF7 cells after 24 hrs; assay type: functional; method in brief: as §2
[35] = tested on: MCF7; assay: Induction of endogenous C16-ceramide formation in human MCF7 cells after 10 hrs; assay type: functional; method in brief: as §2
[36] = tested on: MCF7; assay: Increase in endogenous sphingosine-1-phosphate level in human MCF7 cells after 5 to 10 hrs; assay type: functional, cell-based; method in brief: as §2
[37] = tested on: MCF7; assay: Increase in endogenous C24:1-ceramide level in human MCF7 cells after 24 hrs; assay type: functional; method in brief: as §2
[38] = tested on: MCF7; assay: Induction of endogenous C24:1-ceramide formation in human MCF7 cells after 10 hrs; assay type: functional; method in brief: as §2
[39] = tested on: MCF7; assay: Increase in endogenous ceramide level in human MCF7 cells upto 10 uM after 24 hrs; assay type: functional; method in brief: as §2
[40] = tested on: MCF7; assay: Increase in endogenous ceramide level in human MCF7 cells at 50 uM after 24 hrs; assay type: functional; method in brief: as §2
[41] = tested on: MCF7; assay: Decrease in endogenous sphingosine level in human MCF7 cells at 50 uM after 24 hrs; assay type: functional; parameters: scale not given: the % may be the effect or the level left; method in brief: as §1
[42] = tested on: MCF7; assay: Increase in endogenous C16-ceramide level in human MCF7 cells at 10 uM after 1 to 2.5 hrs; assay type: functional; method in brief: as §1
[43] = tested on: MCF7; assay: Increase in endogenous C24-ceramide level in human MCF7 cells at 50 uM after 24 hrs; assay type: functional; method in brief: as §2
[44] = tested on: MCF7; assay: Increase in endogenous C16-ceramide level in human MCF7 cells at 50 uM after 24 hrs; assay type: functional; method in brief: as §1
[45] = tested on: MCF7; assay: Increase in endogenous ceramide level in human MCF7 cells at more than 5 uM after 24 hrs; assay type: functional, cell-based; method in brief: as §2
[46] = tested on: MCF7; assay: Increase in endogenous C24:1-ceramide level in human MCF7 cells at 50 uM after 24 hrs; assay type: functional; method in brief: as §2
[47] = tested on: MCF7; assay: Growth inhibition of human MCF7 cells after 48 hrs; assay type: functional, cell-based

CCCCCCCCCCCCCCN[C@H](C)[C@@H](O)c1ccccc1.Cl
Activity [1]: 260%
Activity [2]: inactive
Activity [3]: Active
Activity [4]: Active
Activity [5]: Active
Activity [6]: Active
Activity [7]: 330%
Activity [8]: Active
Activity [9]: Active
Activity [10]: Active
Activity [11]: Active
Activity [12]: 25%
Activity [13]: 80%
Activity [14]: 430%
Activity [15]: inactive
Activity [16]: 180%

CCCCCCCCCCCCCCN[C@H](C)[C@H](O)c1ccccc1
Activity [10]: Active

CCCCCCCCCCCCCC(=O)N[C@H](C)[C@@H](O)c1ccccc1
Activity [17]: Active
Activity [18]: Active
Activity [19]: 30%
Activity [20]: Active
Activity [21]: Active
Activity [22]: 30%
Activity [23]: Active
Activity [24]: Active
Activity [25]: 30%
Activity [26]: Active

C[C@@H](NC(=O)CCCCCCCCCCCCCCC[n+]1ccccc1)[C@@H](O)c1ccccc1.[Br-]
Activity [27]: 300%
Activity [28]: 190%
Activity [29]: 260%
Activity [30]: Dose-dependent effect
Activity [31]: Dose-dependent effect
Activity [32]: Active
Activity [33]: 310%
Activity [34]: Dose-dependent effect
Activity [35]: 157%
Activity [36]: Active
Activity [37]: Dose-dependent effect
Activity [38]: 142%
Activity [39]: 260%

CCCCCCCCCCCCCC(=O)N[C@H](CO)[C@H](O)c1ccc([N+](=O)[O-])cc1
Activity [1]: Active
Activity [40]: 300%
Activity [41]: 50%
Activity [42]: 120%
Activity [19]: 80%
Activity [22]: 80%
Activity [43]: 220%
Activity [44]: 340%
Activity [45]: Active
Activity [46]: 380%
Activity [14]: 120%
Activity [47]: Active
